Reference: PubChem BioAssay
Activity calls are given as the source filed them.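 The calls were made as follows, unless noted: active = viability loss from added drug above about 55%, and viability with drug at most 40%, in both replicates (limit read from the data, passing the limit was not always enough); inconclusive = both conditions met in only one replicate; inactive = neither replicate meets both conditions.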

Tests used:
[1] = reducers of endogenous Her2 protein level, primary screen, SKBR3 breast tumor cells, AlphaScreen, ATP viability (AID 461;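 active = Her2 level under about 52% in both replicate screens, with viability over 70% of control, limit read from the data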;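 as to Her2 level: lower value means less Her2 protein in the cells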;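 as to viability: percent of carrier control wells set as 100% viability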); conditions: 18-24 h, measured here: SKBR3 viability, ATP luminescence, at 10 µM
[2] = target: Receptor tyrosine-protein kinase erbB-2 (Homo sapiens) (UniProt P04626); experiment: as above; conditions: 18-24 h, at 10 µM, stronger effect = lower value
[3] = SK-BR-3 cell growth inhibitors, pilot screen, 24 h, human (AID 572;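 active = viability at or below 10% of carrier control in both of two separate runs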;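 also: compound exposure lasted between 18 and 24 h rather than exactly 24 h; 100% = carrier-treated control wells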); conditions: SK-BR-3 viability, CellTiter-Glo luminescence, at 10 µM, stronger effect = lower value
[4] = HUVEC growth inhibition – cell-based, human, primary screen (AID 575;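 active = viability at or below 30% in both replicate assays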;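 also: 100% = median of untreated cell wells with 0.1% DMSO on each plate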); conditions: HUVEC proliferation, CellTiter-Glo luminescence, 72 h; at 10 µM; stronger effect = lower value
In short: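 material = primary HUVEC, no more than 12 passages | input = 1250 cells per well | controls = vehicle and MePR control wells | measured by = CTG luminescence | times = 72 h compound incubation | format = collagen-coated 384-well format | read-out = % viability vs DMSO wells | doses = single 10 µM dose, 0.1% DMSO, from 5x medium stock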

[5] = growth inhibitors of H69AR lung tumor, primary screen, human, duplicate replicates (AID 580;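 active = viability at or under a set limit in both replicates, limit being median viability minus 3 SD, cut at about 48% in these data, passing the limit was not always enough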;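 also: 100% = mean luminescence of untreated wells and 0% = no signal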); conditions: H69AR lung tumor cells viability, ATP luminescence, 72 h; at 10 µM; stronger effect = lower value
[6] = reversal of MRP1-mediated doxorubicin resistance, pilot screen, H69AR cells, doxorubicin co-treatment (AID 601); conditions: CellTiter-Glo, 72 h, at 10 µM; for differential viability (reversal): stronger effect = higher value
[7] = 384-well plate pilot, post-Golgi transport modulator project, inhibition of yeast transport mutant growth (AID 636; in the data active = inhibition above about 31%); conditions: absorbance 615 nm, about 18 h, stronger effect = higher value
[8] = growth suppression of yeast trafficking mutant, preliminary HTS, modulators of trafficking downstream of Golgi apparatus project, 1536-format plate, OD 615 nm (AID 637; in the data active = inhibition above about 30%); conditions: yeast transport mutant growth, absorbance 615 nm, 18 h; stronger effect = higher value
[9] = H69AR cells + 2 uM doxorubicin, measured here: viability with 2 uM doxorubicin, stronger effect = lower value
[10] = H69AR cells, compound alone cytotoxicity

Receptor tyrosine-protein kinase erbB-2 (Homo sapiens), sequence (P04626 whole entry, looked up): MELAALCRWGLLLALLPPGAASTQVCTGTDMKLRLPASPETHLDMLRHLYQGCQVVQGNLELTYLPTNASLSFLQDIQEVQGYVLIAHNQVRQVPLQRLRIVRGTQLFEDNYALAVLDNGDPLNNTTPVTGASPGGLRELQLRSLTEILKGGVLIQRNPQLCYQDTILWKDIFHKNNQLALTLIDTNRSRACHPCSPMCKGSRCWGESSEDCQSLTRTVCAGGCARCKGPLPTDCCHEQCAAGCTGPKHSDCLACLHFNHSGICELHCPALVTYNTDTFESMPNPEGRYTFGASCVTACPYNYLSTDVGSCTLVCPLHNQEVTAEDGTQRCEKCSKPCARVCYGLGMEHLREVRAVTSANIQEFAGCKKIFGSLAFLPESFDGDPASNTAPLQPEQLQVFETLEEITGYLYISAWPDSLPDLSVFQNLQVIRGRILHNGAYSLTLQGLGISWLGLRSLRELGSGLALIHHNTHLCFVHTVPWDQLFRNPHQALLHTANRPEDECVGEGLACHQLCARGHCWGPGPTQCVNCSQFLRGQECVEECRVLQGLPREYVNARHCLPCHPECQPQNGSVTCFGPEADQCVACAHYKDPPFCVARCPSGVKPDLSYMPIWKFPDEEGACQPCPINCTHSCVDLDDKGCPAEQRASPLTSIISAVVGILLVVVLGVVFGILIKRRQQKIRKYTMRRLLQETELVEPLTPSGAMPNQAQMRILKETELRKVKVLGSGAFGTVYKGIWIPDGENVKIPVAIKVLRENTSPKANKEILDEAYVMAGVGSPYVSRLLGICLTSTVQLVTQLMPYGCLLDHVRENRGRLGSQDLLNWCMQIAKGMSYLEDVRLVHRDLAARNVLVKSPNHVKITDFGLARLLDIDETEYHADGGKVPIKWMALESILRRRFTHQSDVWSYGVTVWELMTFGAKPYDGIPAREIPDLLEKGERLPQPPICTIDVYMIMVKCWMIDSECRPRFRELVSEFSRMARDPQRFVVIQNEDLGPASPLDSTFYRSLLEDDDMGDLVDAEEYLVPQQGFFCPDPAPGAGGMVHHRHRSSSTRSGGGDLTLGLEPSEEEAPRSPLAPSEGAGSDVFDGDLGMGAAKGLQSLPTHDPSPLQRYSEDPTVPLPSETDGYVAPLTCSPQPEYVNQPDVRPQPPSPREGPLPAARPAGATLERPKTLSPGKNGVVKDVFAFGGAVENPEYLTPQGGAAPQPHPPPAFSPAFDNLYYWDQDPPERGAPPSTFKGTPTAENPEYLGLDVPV

Row | Structure (SMILES) | viability [1] [%] | Her2 level [2] | viability [3] | viability [4] | viability [5] | differential viability (reversal) ([6]; H69AR cells + 2 uM doxorubicin) | viability [6, 9] [%] | viability [6, 10] [%] | inhibition [7] | inhibition [8]
1 | Cc1nc2ccc(CCO)cc2s1 | 97.5 | 95.5% (inactive) | 97.5% (inactive) | 102% (inactive) | 93.9% (inactive) | -0.945% (inactive) | 94.8 | 93.9 | -5.89% (inactive) | 0.79% (inactive)
2 | COC(=O)c1ccc(-c2ccc(CNCC(O)c3ccccc3)o2)cc1 (stereo not given) | 111 | 101% (inactive) | 111% (inactive) | 88.8% (inactive) | 101% (inactive) | 8.78% (inactive) | 92.2 | 101 | -2.03% (inactive) | 1.83% (inactive)
3 | Cc1ccc(S(=O)(=O)CC(=O)N2CCCCCC2)cc1 | 85.5 | 100% (inactive) | 85.5% (inactive) | 78.1% (inactive) | 92.7% (inactive) | 1.99% (inactive) | 90.7 | 92.7 | -5% (inactive) | -6.07% (inactive)
4 | O=C(Cn1cnc2ccccc2c1=O)NCCC(=O)N1CCN(c2ccccc2)CC1 | 90.5 | 83.5% (inactive) | 90.5% (inactive) | 99.6% (inactive) | 92% (inactive) | 8.53% (inactive) | 83.5 | 92 | -3.25% (inactive) | -0.98% (inactive)
5 | O=C(Nc1cccc(Cl)c1)N1CCN(c2ncccn2)CC1 | 100 | 94.5% (inactive) | 100% (inactive) | 124% (inactive) | 104% (inactive) | 17.4% (inactive) | 86.7 | 104 | 0.27% (inactive) | -6.51% (inactive)
6 | O=C(NCCN1CCOCC1)c1csc2c1CCCC2 | 97.5 | 83% (inactive) | 97.5% (inactive) | 95% (inactive) | 102% (inactive) | 16.4% (inactive) | 86 | 102 | -7.3% (inactive) | -1.83% (inactive)
7 | CCN(CCNC(=O)C1CCN(S(=O)(=O)CC)CC1)c1ccccc1 | 124 | 92.5% (inactive) | 124% (inactive) | 112% (inactive) | 95.7% (inactive) | 6.31% (inactive) | 89.4 | 95.7 | -7.84% (inactive) | -8.33% (inactive)
8 | CCc1nnc(NC(=O)C2CC(=O)N(Cc3ccco3)C2)s1 (stereo not given) | 107 | 95% (inactive) | 107% (inactive) | 111% (inactive) | 98.4% (inactive) | 4% (inactive) | 94.4 | 98.4 | -2.93% (inactive) | 2.1% (inactive)
9 | COc1ccc(OC)c(S(=O)(=O)Nc2ccc(C(N)=O)cc2)c1 | 98.5 | 91% (inactive) | 98.5% (inactive) | 110% (inactive) | 94% (inactive) | 5.67% (inactive) | 88.4 | 94 | -4.61% (inactive) | -2.3% (inactive)
10 | Cc1occc1-c1nnc(SCC(=O)c2ccc(F)cc2)n1Cc1ccco1 | 77.5 | 82% (inactive) | 77.5% (inactive) | 84.1% (inactive) | 85.3% (inactive) | 3.13% (inactive) | 82.2 | 85.3 | -1.33% (inactive) | -0.16% (inactive)
11 | COc1ccc(OC)c(C2=Nn3c(nnc3C3CCCCC3)SC2)c1 | 94 | 104% (inactive) | 94% (inactive) | 75.4% (inactive) | 78.1% (inactive) | 0.07% (inactive) | 78 | 78.1 | 5.92% (inactive) | 3.06% (inactive)
12 | CN(Cc1ccccc1)Cc1c[nH]c2ccccc12 | 87 | 96.5% (inactive) | 87% (inactive) | 79.7% (inactive) | 89.8% (inactive) | -6.54% (inactive) | 96.3 | 89.8 | -4.61% (inactive) | -1.5% (inactive)
13 | Cc1ccccc1OCCN1C(=O)NC2(CCc3ccccc32)C1=O (stereo not given) | 94.5 | 83.5% (inactive) | 94.5% (inactive) | 92.9% (inactive) | 82.7% (inactive) | 0.01% (inactive) | 82.7 | 82.7 | -6.62% (inactive) | 0% (inactive)
14 | CCOC(=O)C1=C(CN2CCOCC2)NC(=O)NC1c1cc(C)ccc1C (stereo not given) | 92 | 89% (inactive) | 92% (inactive) | 101% (inactive) | 78.9% (inactive) | 16.7% (inactive) | 62.2 | 78.9 | -6.76% (inactive) | 4.33% (inactive)
15 | CC(CCc1ccccc1)NCc1ccncc1 (stereo not given) | 102 | 99.5% (inactive) | 102% (inactive) | 108% (inactive) | 84.9% (inactive) | -4.29% (inactive) | 89.2 | 84.9 | -6.53% (inactive) | 0.48% (inactive)
16 | COC(=O)C1=C(C)NC(C)=C(C(=O)OC)C1c1cc2cc(C)ccc2[nH]c1=O | 103 | 66% (inactive) | 103% (inactive) | 84.6% (inactive) | 79.4% (inactive) | 6.74% (inactive) | 72.6 | 79.4 | -3.29% (inactive) | 3.45% (inactive)

Row | Structure (SMILES) | viability [1] [%] | Her2 level [2] | viability [3] | viability [4] | viability [5] | differential viability (reversal) ([6]; H69AR cells + 2 uM doxorubicin) | viability [6, 9] [%] | viability [6, 10] [%] | inhibition [7] | inhibition [8]
17 | Cc1ccc(N(CC(=O)NCC2CCCO2)S(C)(=O)=O)cc1Cl (stereo not given) | 106 | 82.5% (inactive) | 106% (inactive) | 99.1% (inactive) | 89.2% (inactive) | -3.35% (inactive) | 92.6 | 89.2 | 1.41% (inactive) | -3% (inactive)
18 | CC1(C)Cc2cccc(OCC(=O)O)c2O1 | 107 | 90% (inactive) | 107% (inactive) | 94.5% (inactive) | 95.4% (inactive) | 7.61% (inactive) | 87.8 | 95.4 | -4.53% (inactive) | -3.97% (inactive)
19 | O=S(=O)(Nc1ccc(Cc2ccncc2)cc1)N1CCCC1 | 88 | 94% (inactive) | 88% (inactive) | 104% (inactive) | 92.4% (inactive) | -6.24% (inactive) | 98.6 | 92.4 | -3.92% (inactive) | -1.97% (inactive)
20 | COc1cccc(CN2CCN(C(=O)CC(C)C)CC2)c1 | 92.5 | 76% (inactive) | 92.5% (inactive) | 87.4% (inactive) | 86.4% (inactive) | -2.34% (inactive) | 88.7 | 86.4 | 0.77% (inactive) | -0.83% (inactive)
21 | CC(C)COC(=O)C1[C@H]2C(=O)N(Cc3cccs3)C[C@]23C=C[C@H]1O3 (stereo not given in full) | 102 | 109% (inactive) | 102% (inactive) | 110% (inactive) | 91.1% (inactive) | 1.3% (inactive) | 89.8 | 91.1 | -4.29% (inactive) | -2.33% (inactive)
22 | COc1cc(C)c(-c2cc(C(=O)O)c(C)o2)cc1C(C)C | 99.5 | 88% (inactive) | 99.5% (inactive) | 95.7% (inactive) | 91.8% (inactive) | 6.8% (inactive) | 85 | 91.8 | -3.87% (inactive) | -5.4% (inactive)
23 | O=C(NCc1cccnc1)C1c2ccccc2C(=O)N1Cc1ccco1 (stereo not given) | 94.5 | 91% (inactive) | 94.5% (inactive) | 92% (inactive) | 92.9% (inactive) | 11.6% (inactive) | 81.3 | 92.9 | -1.56% (inactive) | -3.65% (inactive)
24 | Cc1ccc(C(C)n2cc(C(=O)NCCN3CCN(C)CC3)nn2)cc1 (stereo not given) | 106 | 94% (inactive) | 106% (inactive) | 93.5% (inactive) | 86.1% (inactive) | -5% (inactive) | 91.1 | 86.1 | -2.21% (inactive) | -6.19% (inactive)
25 | CCOc1ccc(C(=O)N(CN2CCCC2=O)c2ccc(C)cc2)cc1 | 125 | 114% (inactive) | 125% (inactive) | 116% (inactive) | 95.1% (inactive) | 7.87% (inactive) | 87.2 | 95.1 | -6% (inactive) | 1.94% (inactive)
26 | O=C(NCC1COc2ccccc2O1)c1ccccc1 (stereo not given) | 79 | 95% (inactive) | 79% (inactive) | 113% (inactive) | 92.9% (inactive) | 2.58% (inactive) | 90.4 | 92.9 | -4.27% (inactive) | 0.33% (inactive)
27 | C#CCSc1nnc(-c2ccccc2)c(=O)[nH]1 | 92.5 | 91% (inactive) | 92.5% (inactive) | 89.4% (inactive) | 94.7% (inactive) | 3.12% (inactive) | 91.5 | 94.7 | -3.92% (inactive) | -5.9% (inactive)
28 | CCOC(=O)c1ccc2nc(NC(NC(C)=O)(C(=O)OC)C(F)(F)F)sc2c1 (stereo not given) | 98.5 | 88.5% (inactive) | 98.5% (inactive) | 82.8% (inactive) | 98.6% (inactive) | 15% (inactive) | 83.6 | 98.6 | -3.03% (inactive) | -1.82% (inactive)
29 | CCOC(=O)C1CCN(c2c(N3CCCC(C(=O)OCC)C3)c(=O)c2=O)CC1 (stereo not given) | 103 | 119% (inactive) | 103% (inactive) | 97.1% (inactive) | 96.9% (inactive) | -3.29% (inactive) | 100 | 96.9 | 2.31% (inactive) | -2% (inactive)
30 | COC(=O)c1ccccc1NC(=O)CSc1nc2c(c(=O)n(C)c(=O)n2C)n1C | 86 | 124% (inactive) | 86% (inactive) | 101% (inactive) | 97% (inactive) | 3.48% (inactive) | 93.5 | 97 | 5.26% (inactive) | 26.5% (inactive)
31 | C=C(C)Cn1c(N2CCN(CC)CC2)nc2c1c(=O)[nH]c(=O)n2C | 99.5 | 99.5% (inactive) | 99.5% (inactive) | 80% (inactive) | 85.7% (inactive) | -1.74% (inactive) | 87.5 | 85.7 | -1.07% (inactive) | 6.39% (inactive)
32 | CCOc1ccccc1C(=O)NCCC(=O)O | 95 | 112% (inactive) | 95% (inactive) | 111% (inactive) | 96.4% (inactive) | 1.32% (inactive) | 95.1 | 96.4 | -0.66% (inactive) | 11.3% (inactive)
